We go through 1 compound from ChEMBL document CHEMBL5653614, “Rescue of fragile X syndrome phenotypes in Fmr1 KO mice by the small-molecule PAK inhibitor FRAX486” (Proc Natl Acad Sci U S A, 2013).

The subject of series [1] is Mus musculus. Description: Protective activity in Fmr1 knockout FVB.129P2-Fmr1tm1Cgr/J mouse model of Fragile X syndrome assessed as increase in testicular weight at 20 mg/kg, sc for 21 days. The class given is functional, organism-based. The note with it: time 21.0 day.
Series [2] concerns Mus musculus. In words: Anti-seizure activity against 124dB loud auditory stimulus induced Fmr1 knockout FVB.129P2-Fmr1tm1Cgr/J mouse model of audiogenic seizure assessed as decrease in sound-induced wild running at 20 mg/kg,sc for 5 days followed by audiogenic seizure induction after 8 hrs post-treatment by audiogenic seizure assay (Rvb=100%). In kind it is functional. The arrangement: scale not given: the % may be the effect or the level left. Conditions: time 5 day. An outline of the steps: (§1)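 Adult male Fmr1 KO mice given 10 or 20 mg/kg s.c. daily for 5 d in 20% hydroxypropyl-β-cyclodextrin vehicle. AGS assay run 8 h after the final injection: 2 min acclimation in an acrylic chamber, then a 124 dB auditory stimulus. Incidence of wild running and seizure recorded; χ2 comparison with vehicle.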

A short description of series [3]: Tmax in FVB.129P2 mouse plasma at 20 mg/kg,sc by LC-MS/MS analysis. The class given is ADME, organism-based. The gist of the method: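 WT FVB.129P2 mice received a single s.c. injection of 20 mg/kg FRAX486 in 20% (wt/vol) hydroxypropyl-β-cyclodextrin. Blood was collected at time points from 15 min to 24 h, n = 2–3 per point. Plasma drug levels were quantified by LC-MS/MS and reported as mean ± SEM.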

For series [4], the system named is Mus musculus. Description: Anti-seizure activity against 124dB loud auditory stimulus induced Fmr1 knockout FVB.129P2-Fmr1tm1Cgr/J mouse model of audiogenic seizure assessed as decrease in sound-induced seizure at 10 mg/kg,sc for 5 days followed by audiogenic seizure induction after 8 hrs post-treatment by audiogenic seizure assay (Rvb=96%). In kind it is functional. The arrangement: scale not given: the % may be the effect or the level left. Conditions: time 5 day. An outline of the steps: as §1

Series [5] concerns Mus musculus. In words: Protective activity in Fmr1 knockout FVB.129P2-Fmr1tm1Cgr/J mouse model of Fragile X syndrome assessed as decrease in time spent in moving at 20 mg/kg, sc for 5 days and measured for 30 mins by open field assay. The class given is functional, organism-based. Conditions: time 5.0 day. An outline of the steps: (§2)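 Adult male WT and Fmr1 KO mice dosed s.c. at 20 mg/kg or vehicle for 5 d; tested 4–5.5 h after dosing. Single mouse in a novel open field for 30 min, tracked by infrared sensors in 1-min bins; bar-graph values averaged over minutes 18–30. Mice beyond 2 SD in total distance, or immobile for 5 consecutive minutes, were excluded.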

For series [6], the system named is Mus musculus. In words: Protective activity in Fmr1 knockout FVB.129P2-Fmr1tm1Cgr/J mouse assessed as decrease in apical dendritic spine density in layer II/III pyramidal neurons segment 8 at 20 mg/kg, sc and measured after 8 hrs by Golgi-Cox technique analysis. In kind it is functional, organism-based. An outline of the steps: (§3)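 Adult male WT and Fmr1 KO FVB mice given 20 mg/kg s.c. or vehicle; brains collected 8 h later and Golgi stained. Apical dendrites of layer II/III pyramidal neurons in temporal cortex, originating 50–100 µm from the soma, were divided into ten 10-µm segments and spines counted. 40–60 neurons from 4–6 mice per group; one-way ANOVA.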

Series [7] concerns Mus musculus. In words: Anti-seizure activity against 124dB loud auditory stimulus induced Fmr1 knockout FVB.129P2-Fmr1tm1Cgr/J mouse model of audiogenic seizure assessed as decrease in sound-induced death due to respiratory arrest at 10 to 30 mg/kg,sc for 8 hrs followed by audiogenic seizure induction by audiogenic seizure assay. In kind it is functional, organism-based. Conditions: dose 10-30 mg/kg. The gist of the method: (§4)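 Adult male mice (10–17 wk). Single s.c. dose (0, 10, 20 or 30 mg/kg) in 20% (wt/vol) hydroxypropyl-β-cyclodextrin vehicle; AGS induced 8 h later. Mouse acclimated 2 min in a clear acrylic two-chamber box, then exposed to a 124 dB sound. Scored as percentage of animals showing each sequential phase (wild running, seizure, death by respiratory arrest); χ2 test against vehicle.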

In series [8] the test system is Mus musculus. In words: Protective activity in Fmr1 knockout FVB.129P2-Fmr1tm1Cgr/J mouse model of Fragile X syndrome assessed as decrease in counterclockwise revolutions at 20 mg/kg, sc for 5 days by open field assay. The class given is functional, organism-based. The note with it: time 5.0 day. An outline of the steps:
as §2

For series [9], the system named is Mus musculus. Description: Protective activity in FVB.129P2-Pde6b+ Tyr c-ch/AntJ wild type mouse assessed as decrease in stereotypy count at 20 mg/kg, sc for 5 days by open field assay. The class given is functional, organism-based. The note with it: time 5.0 day. The gist of the method: as §2
Series [10] has as its system Mus musculus. In words: Protective activity in Fmr1 knockout FVB.129P2-Fmr1tm1Cgr/J mouse assessed as decrease in apical dendritic spine density in layer II/III pyramidal neurons segment 10 at 20 mg/kg, sc and measured after 8 hrs by Golgi-Cox technique analysis. The class given is functional, organism-based. An outline of the steps:
as §3

Series [11] relates to Mus musculus. Description: Protective activity in Fmr1 knockout FVB.129P2-Fmr1tm1Cgr/J mouse assessed as decrease in apical dendritic spine density in layer II/III pyramidal neurons segment 4 at 20 mg/kg, sc and measured after 8 hrs by Golgi-Cox technique analysis. In kind it is functional, organism-based. An outline of the steps: as §3
The test system of series [12] is Mus musculus. In words: Anti-seizure activity against 124dB loud auditory stimulus induced Fmr1 knockout FVB.129P2-Fmr1tm1Cgr/J mouse model of audiogenic seizure assessed as decrease in sound-induced seizure at 20 mg/kg,sc for 5 days followed by audiogenic seizure induction after 8 hrs post-treatment by audiogenic seizure assay (Rvb=96%). The class given is functional. The arrangement: scale not given: the % may be the effect or the level left. Conditions: time 5 day. An outline of the steps: as §1

The test system of series [13] is Mus musculus. In words: Protective activity in FVB.129P2-Pde6b+ Tyr c-ch/AntJ wild type mouse assessed as decrease in horizontal movements at 20 mg/kg, sc for 5 days and measured for 30 mins by open field assay. In kind it is functional, organism-based. The note with it: time 5.0 day. The gist of the method: as §2
Series [14] deals with Mus musculus. Description: Protective activity in Fmr1 knockout FVB.129P2-Fmr1tm1Cgr/J mouse assessed as decrease in apical dendritic spine density in layer II/III pyramidal neurons segment 5 at 20 mg/kg, sc and measured after 8 hrs by Golgi-Cox technique analysis. In kind it is functional, organism-based. The gist of the method: as §3
Series [15] concerns Mus musculus. Description: Anti-seizure activity against 124dB loud auditory stimulus induced Fmr1 knockout FVB.129P2-Fmr1tm1Cgr/J mouse model of audiogenic seizure assessed as decrease in sound-induced seizure at 20 mg/kg,sc and measured after 5 days by audiogenic seizure assay (Rvb=100%). In kind it is functional. The arrangement: scale not given: the % may be the effect or the level left. Conditions: time 5 day. The gist of the method:
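Fmr1 KO mice received one s.c. dose of vehicle or 20 mg/kg in hydroxypropyl-β-cyclodextrin; the AGS assay (124 dB stimulus after 2 min acclimation) was run 5 d later. Seizure incidence recorded.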

For series [16], the system named is Mus musculus. In words: Anti-seizure activity against 124dB loud auditory stimulus induced Fmr1 knockout FVB.129P2-Fmr1tm1Cgr/J mouse model of audiogenic seizure assessed as decrease in sound-induced wild running at 30 mg/kg,sc for 8 hrs followed by audiogenic seizure induction by audiogenic seizure assay (Rvb=100%). The class given is functional. The arrangement: scale not given: the % may be the effect or the level left. An outline of the steps: as §4

The target of series [17] is Serine/threonine-protein kinase PAK 4 (Homo sapiens, UniProt O96013). In words: Inhibition of PAK4 (unknown origin) by Z'-LYTE functional assay. An outline of the steps: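 Full-length PAK isoforms phosphorylating an optimized peptide substrate in a Z-LYTE biochemical kinase assay, 10-point inhibitor titration. Duplicates (n = 2, mean ± SEM) plotted semilog; IC50 from a variable-slope sigmoidal dose–response fit.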
Sequence of Serine/threonine-protein kinase PAK 4 (O96013 whole entry, canonical isoform): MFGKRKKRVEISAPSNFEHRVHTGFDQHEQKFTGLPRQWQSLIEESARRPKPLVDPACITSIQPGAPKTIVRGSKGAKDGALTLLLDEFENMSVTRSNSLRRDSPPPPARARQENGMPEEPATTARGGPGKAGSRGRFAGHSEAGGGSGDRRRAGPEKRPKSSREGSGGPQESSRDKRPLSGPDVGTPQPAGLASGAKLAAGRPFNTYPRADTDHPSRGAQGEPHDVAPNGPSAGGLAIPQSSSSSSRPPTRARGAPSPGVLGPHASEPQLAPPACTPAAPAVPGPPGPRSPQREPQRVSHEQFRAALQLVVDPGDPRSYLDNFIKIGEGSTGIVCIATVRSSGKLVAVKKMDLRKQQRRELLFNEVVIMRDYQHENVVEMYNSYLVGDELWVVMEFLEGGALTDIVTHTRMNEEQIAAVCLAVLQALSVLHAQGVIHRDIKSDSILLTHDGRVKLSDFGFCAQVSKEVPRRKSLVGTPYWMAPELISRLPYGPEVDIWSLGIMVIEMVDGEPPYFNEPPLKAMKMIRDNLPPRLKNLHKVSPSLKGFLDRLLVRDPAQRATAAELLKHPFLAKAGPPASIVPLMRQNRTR

Series [18] has as its system Mus musculus. In words: Protective activity in Fmr1 FVB.129P2-Pde6b+ Tyr c-ch/AntJ wild type mouse assessed as change in apical dendritic spine density in cortical neuron at 20 mg/kg, sc and measured after 8 hrs by Golgi-Cox technique analysis. The class given is functional, organism-based. Conditions: Cortical neurone.
Series [19] has as its system Mus musculus. In words: Protective activity in FVB.129P2-Pde6b+ Tyr c-ch/AntJ wild type mouse assessed as decrease in distance travelled at 20 mg/kg, sc for 5 days and measured during 18 to 30 mins by open field assay. The class given is functional, organism-based. The note with it: time 5.0 day. An outline of the steps: as §2

Molecules are shown by their SMILES. pIC50: −log10 of the molar value. Active and inactive are the calls of the source. The rule behind the calls is not given here.

In general, Tmax refers to the time at which the peak concentration occurs. Broadly, the pIC50 is the negative decadic logarithm of the IC50, by convention in mol/L. As to `CCn1c(=O)c(-c2ccc(Cl)cc2Cl)cc2cnc(Nc3ccc(N4CCNCC4)c(F)c3)nc21`, the outcome in series [1], in series [6], in series [10], in series [14] and in [18] was inactive. Also, the Activity in series [2] is 54%; in series [4], 50%; in series [7], “Dose-Dependent Effect”; in series [12] it was 42%; in series [15], 100%; in series [16], 0%. In addition, in [3], the time to peak (Tmax) is 15 min. For the same compound, the result in series [5], in [8], in series [9], in [11], in series [13] and in series [19] was Active. Also, the pIC50 in series [17] is 6.11.
